Assay outcomes deposited in PubChem by Broad Institute.
KDM4C inh = blocks human GASC-1 (KDM4C) demethylase activity. Q9H3R0. GST-KDM4C 2-372, H3K9me3 peptide, LANCE TR-FRET. inhibition, % at 12.5 µM. hit rate 0.15% among 96,000. AID 720574;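 active means mean replicate inhibition above about 25%, with at least 55% of replicates also reaching it, limit read from the data, passing the limit was not always enough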
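Test system: N-terminal GST-fused human GASC-1 (KDM4C) fragment, residues 2-372; quantity: GASC-1 enzyme at 10 nM final in reaction; dosing: single dose; schedule: 30 min demethylation and 1 h detection at room temperature; signal: LANCE TR-FRET, excitation 340 nm, emissions 618 and 671 nm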
T cruzi growth-1 = T. cruzi proliferation inhibition. inhibition, % at 8.34 µM. T. cruzi beta-gal in NIH3T3, GalScreen luminescence, 90 h. hit rate 5.9% among 77,000;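 active means mean inhibition above about 93%, with at least 55% of replicates each passing it, limit read from the data, passing the limit was not always enough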
IDH1 mut inh = blocks human IDH1 R132H reductase activity. inhibition, % at 10 µM. O75874. diaphorase/resazurin fluorescence, 60 min. hit rate 0.18% among 70,000; in the data active means inhibition above about 34%;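 further: 0% = DMSO and 100% = no enzyme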
Target sequence (O75874 whole entry R132H): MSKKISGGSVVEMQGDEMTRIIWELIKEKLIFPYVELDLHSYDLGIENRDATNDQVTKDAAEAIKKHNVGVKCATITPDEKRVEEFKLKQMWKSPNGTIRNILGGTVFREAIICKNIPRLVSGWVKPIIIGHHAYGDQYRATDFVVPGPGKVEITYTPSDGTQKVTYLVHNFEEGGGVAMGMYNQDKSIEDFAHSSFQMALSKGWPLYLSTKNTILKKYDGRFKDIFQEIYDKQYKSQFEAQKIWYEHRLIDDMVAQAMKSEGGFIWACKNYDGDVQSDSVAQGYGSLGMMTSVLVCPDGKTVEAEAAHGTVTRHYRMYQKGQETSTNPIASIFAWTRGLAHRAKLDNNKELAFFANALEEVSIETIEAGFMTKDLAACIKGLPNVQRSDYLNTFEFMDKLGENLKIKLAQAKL
Pf Dd2 growth = inhibitors of Plasmodium falciparum Dd2 growth; P. falciparum Dd2 growth, SYBR Green, 72 h; stronger effect = lower value; hit rate 2.3% among 94,000; activity change, % at 10 µM; AID 1159554; in the data active means activity change below about -80%
T cruzi growth-2 = blocks T. cruzi growth in NIH3T3 host cells; shares compounds with T cruzi growth-1; T. cruzi beta-gal in NIH3T3, GalScreen luminescence, 90 h; inhibition, % at 8.35 µM; hit rate 72% among 5,600;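 active means mean replicate inhibition above about 95% and at least 55% of replicates individually reaching it, limit read from the data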
T cruzi growth-3 = inhibitors of T. cruzi proliferation; shares compounds with T cruzi growth-1; T. cruzi beta-gal in NIH3T3, GalScreen luminescence, 90 h; inhibition, % at 2.09 µM; hit rate 21% among 5,600;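 active means mean inhibition above about 95%, with at least 55% of replicates also reaching it, limit read from the data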;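 further: plate controls were neutral control median for no effect and positive control median for full effect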
3T3 cytotox = cytotoxicity in mouse NIH/3T3 fibroblasts; shares compounds with T cruzi growth-1; NIH/3T3 viability, CellTiter-Glo ATP luminescence, 90 h; cytotoxicity (signal decrease), % at 8.35 µM; hit rate 14% among 5,600; AID 651742;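 active means mean signal decrease across replicates above about 35% based on untreated-well scatter, with enough replicates individually passing, limit read from the data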;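 further: 0% = median of neutral control wells and 100% = median of positive control wells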
3T3 cytotox 2 = kills mouse NIH/3T3 fibroblasts. shares compounds with T cruzi growth-1. NIH/3T3 viability, CellTiter-Glo ATP luminescence, 90 h. inhibition, % at 24.9 µM. hit rate 56% among 5,600;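 active means mean loss of cell viability signal at or above a set limit, and enough replicates individually reaching it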;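 further: 0% = median of neutral control wells and 100% = median of positive control wells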
* hit, by the source's call; ? = inconclusive; · = no result given. Only some compounds are listed: those with a hit (about 5.8% of all), similar ones and a draw of the others.

SMILES	KDM4C inh	T cruzi growth-1	IDH1 mut inh	Pf Dd2 growth	T cruzi growth-2	T cruzi growth-3	3T3 cytotox	3T3 cytotox 2
CNCC(O)c1ccc(O)c(OC)c1 (configuration not stated)	·	·	-1	·	·	·	·	·
CC1C/C=C/C2C3OC3(C)C(C)C3C(Cc4ccccc4)NC(=O)C23OC(=O)O/C=C/C(C)(O)C1=O (configuration not stated)	·	·	2	·	·	·	·	·
COc1ccc(-c2ccc([C@@H]3[C@@H](CO)N4CCCCN(C(=O)Cc5ccncc5)C[C@H]34)cc2)cc1	1	55	·	-47	·	·	·	·
O=C(Cc1ccccc1)N1CCCCN2[C@@H](CO)[C@@H](c3ccc(-c4ccccc4)cc3)[C@@H]2C1	-1	?	·	-19	104*	56	16	105*
CCC(C)[C@H]1C(=O)O[C@H](C(C)C)C(=O)N(C)[C@@H](C(C)C)C(=O)O[C@H](C(C)C)C(=O)N(C)[C@@H](C(C)C)C(=O)O[C@H](C(C)C)C(=O)N1C (some centres not stated)	·	·	0	·	·	·	·	·
CC(=O)c1c(C)n(Cc2ccccc2)c2c(Cl)c(Cl)c(Cl)c(OCC(=O)O)c12	·	·	3	·	·	·	·	·
O=C(Cc1ccccc1)N1CCCCN2[C@H](CO)[C@H](c3ccc(-c4ccccc4)cc3)[C@@H]2C1	-2	5	·	23	·	·	·	·
O=C(Cc1ccncc1)N1CCCCN2[C@H](CO)[C@H](c3ccc(-c4ccncc4)cc3)[C@@H]2C1	1	102*	·	-75	50	-25	-2	-10
COc1ccc(-c2ccc([C@H]3[C@H](CO)N4CCCCN(C(=O)Cc5ccccc5)C[C@@H]34)cc2)cc1	-1	108*	·	-10	107*	81	11	106*
